Data: ChEMBL document CHEMBL1156597, “Structure-activity relationship of kahalalide F synthetic analogues” (J Med Chem, 2008)

Columns and labels:
[1] = system: PANC-1; experiment: Cytotoxicity against human PANC1 cells after 48 hrs by SRB assay; format: functional; details: PANC-1, 48 h; for CC50: read-out: LC50 (the source's name)
In short: (§1)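 Cells grown in RPMI 1640 with 10% FBS and penicillin/streptomycin at 37 °C and 5% CO₂, trypsinized, then seeded at 5 × 10³/well. After 18 h drug-free attachment, samples in DMSO/EtOH/PBS (0.5:0.5:99) were added for 48 h continuous exposure. Cells were fixed with cold TCA (1 h, 4 °C) and stained with SRB (10 min). Tris-solubilized stain read at 490 nm. Triplicate wells, mean ± SD; GI₅₀ derived.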

[2] = Cytotoxicity against human IGROV cells after 48 hrs by SRB assay; format: functional; details: for CC50: read-out: LC50 (the source's name); in short: as §1
[3] = system: HeLa; experiment: Cytotoxicity against human HeLa cells after 48 hrs by SRB assay; format: functional; details: for CC50: read-out: LC50 (the source's name); in short: as §1
[4] = system: K562; experiment: Cytotoxicity against human K562 cells after 48 hrs by SRB assay; format: functional; details: K562, 48 h, read-out: LC50 (the source's name); in short: as §1
[5] = system: LoVo; experiment: Cytotoxicity against human doxorubicin resistant LoVo cells after 48 hrs by SRB assay; format: functional; details: for CC50: read-out: LC50 (the source's name); in short: as §1
[6] = system: A549; experiment: Cytotoxicity against human A549 cells after 48 hrs by SRB assay; format: functional, cell-based; details: Homo sapiens, A549, 48 h; for GI50: read-out: GI50; in short: as §1
[7] = Cytotoxicity against human IGROV-ET cells after 48 hrs by SRB assay; format: functional; details: for CC50: read-out: LC50 (the source's name); in short: as §1
[8] = system: HT-29; experiment: Cytotoxicity against human HT29 cells after 48 hrs by SRB assay; format: functional, cell-based; details: Homo sapiens, HT-29, 48 h; for CC50: read-out: LC50 (the source's name); in short: as §1
[9] = system: LoVo; experiment: Cytotoxicity against human LoVo cells after 48 hrs by SRB assay; format: functional; details: for CC50: read-out: LC50 (the source's name)
[10] = system: DU-145; experiment: Cytotoxicity against human DU145 cells after 48 hrs by SRB assay; format: functional, cell-based; details: Homo sapiens, DU-145, 48 h; for GI50: read-out: GI50; for CC50: read-out: LC50 (the source's name); in short: as §1
[11] = system: SK-MEL-28; experiment: Cytotoxicity against human SK-MEL-28 cells after 48 hrs by SRB assay; format: functional, cell-based; details: Homo sapiens, SK-MEL-28, 48 h; for GI50: read-out: GI50; for CC50: read-out: LC50 (the source's name); in short: as §1
[12] = Cytotoxicity against human HeLa-APL cells after 48 hrs by SRB assay; format: functional; in short: as §1

SMILES	GI50 [1] [µM]	TGI [1] [µM]	CC50 [1] [µM]	CC50 [2] [µM]	CC50 [3] [µM]	CC50 [4] [µM]	GI50 [5] [µM]	TGI [5] [µM]	CC50 [5] [µM]	LC50 [6] [µM]	CC50 [7] [µM]	CC50 [8] [µM]	GI50 [9] [µM]	TGI [9] [µM]	CC50 [9] [µM]	TGI [10] [µM]	GI50 [10] [µM]	CC50 [10] [µM]	CC50 [11] [µM]	LC50 (concentration giving 50% net cell kill) [12] [µM]	further results
CC[C@@H]1NC(=O)[C@H](Cc2ccccc2)NC(=O)[C@@H](C(C)C)NC(=O)[C@@H]([C@H](C)CC)NC(=O)[C@H](NC(=O)[C@H](NC(=O)[C@H](CCCN)NC(=O)[C@H]2CCCN2C(=O)[C@H](NC(=O)[C@@H](NC(=O)[C@@H](NC(=O)[C@H](NC(=O)CCCC(C)C)C(C)C)[C@@H](C)O)C(C)C)C(C)C)[C@H](C)CC)[C@H](C)OC(=O)[C@H](C(C)C)NC1=O	3.09	4.98	2.83	1.39	1.6	4.26	2.72	2.82	2.93	1.83	1.17	5.25	3.03	3.86	4.93	3.07	3.05	1.7	1.98	1.84	TGI [2]: 2.22 µM; GI50 ([2]; read-out: GI50): 2.81 µM; TGI [7]: 1.43 µM; GI50 ([7]; read-out: GI50): 1.64 µM; GI50 [8]: 7.35 µM; TGI [8]: 9.27 µM; TGI [11]: 3.83 µM; GI50 [11]: 4.48 µM
C/C=C1\NC(=O)[C@H](Cc2ccccc2)NC(=O)[C@@H](C(C)C)NC(=O)[C@@H]([C@H](C)CC)NC(=O)[C@H](N)[C@H](C)OC(=O)[C@H](C(C)C)NC1=O	4.35	9.72	5.52	2.71	3.13	8.32	–	–	9.86	3.58	2.28	10.3	14.9	16.9	9.83	6	5.1	3.31	3.87	3.58	GI50 [3]: 0.74 µM; TGI [3]: 5.42 µM; TGI [7]: 5.58 µM; GI50 ([7]; read-out: GI50): 4.4 µM
CC[C@@H](C)[C@@H](NC(=O)[C@H](CCCN)NC(=O)[C@H]1CCCN1C(=O)[C@H](NC(=O)[C@@H](NC(=O)[C@@H](NC(=O)[C@H](NC(=O)CCCC(C)C)C(C)C)[C@@H](C)O)C(C)C)C(C)C)C(=O)N[C@H]1C(=O)N[C@H]([C@H](C)CC)C(=O)N[C@H](C(C)C)C(=O)N[C@@H](Cc2ccccc2)C(=O)N[C@H](CC)C(=O)N[C@@H](C(C)C)C(=O)O[C@H]1C	4.09	4.98	2.83	0.963	1.6	2.73	1.76	2	2.28	1.83	0.748	3.21	2.63	2.74	2.83	3.04	3.26	1.7	1.98	1.84	TGI [6]: 3.02 µM; GI50 [6]: 3.23 µM; GI50 [8]: 3.66 µM; TGI [8]: 3.41 µM; TGI [11]: 3.36 µM; GI50 [11]: 3.1 µM
C/C=C1\NC(=O)[C@H](Cc2ccccc2)NC(=O)[C@@H](C(C)C)NC(=O)[C@@H]([C@H](C)CC)NC(=O)[C@H](NC(=O)[C@H](NC(=O)[C@H](CCCN)NC(=O)[C@H]2CCCN2C(=O)[C@H](NC(=O)[C@@H](NC(=O)[C@@H](NC(=O)[C@@H](C)NC(=O)CCCC(C)C)[C@@H](C)O)C(C)C)C(C)C)[C@H](C)CC)[C@H](C)OC(=O)[C@H](C(C)C)NC1=O	1.66	1.9	2.18	0.828	0.963	3.31	0.8	1.27	1.85	1.4	0.714	3.34	1.98	2.26	2.22	1.48	1.81	1.2	1.47	1.18	GI50 [3]: 1.03 µM; TGI [3]: 0.998 µM; TGI [6]: 1.43 µM; GI50 [6]: 1.46 µM; GI50 [8]: 3.03 µM; TGI [8]: 3.18 µM; TGI [11]: 1.7 µM; GI50 [11]: 1.99 µM; GI50 [12]: 1.68 µM; TGI [12]: 1.42 µM
C/C=C1\NC(=O)[C@H](Cc2ccccc2)NC(=O)[C@@H](C(C)C)NC(=O)[C@@H]([C@H](C)CC)NC(=O)[C@H](NC(=O)[C@H](NC(=O)[C@H](CCCN)NC(=O)[C@H]2CCCN2C(=O)[C@H](NC(=O)[C@@H](NC(=O)[C@@H](NC(=O)[C@@H](CCC(=O)O)NC(=O)CCCC(C)C)[C@@H](C)O)C(C)C)C(C)C)[C@H](C)CC)[C@H](C)OC(=O)[C@H](C(C)C)NC1=O	5.31	4.88	2.77	0.844	1.57	3.04	2.03	2.22	2.43	1.8	0.705	3.01	1.95	2.2	2.49	3.01	2.84	1.66	1.95	1.8	GI50 [3]: 2.94 µM; TGI [3]: 2.72 µM; TGI [6]: 2.96 µM; GI50 [6]: 3.25 µM; GI50 [7]: 0.969 µM; GI50 ([7]; read-out: GI50): 1.31 µM; GI50 [8]: 2.91 µM; TGI [8]: 2.96 µM; TGI [11]: 3.75 µM; GI50 [11]: 3.73 µM; GI50 [12]: 2.91 µM; TGI [12]: 3.57 µM
C/C=C1\NC(=O)[C@H](Cc2ccccc2)NC(=O)[C@@H](C(C)C)NC(=O)[C@@H]([C@H](C)CC)NC(=O)[C@H](NC(=O)[C@H](NC(=O)[C@H](CCCN)NC(=O)[C@H]2CCCN2C(=O)[C@H](NC(=O)[C@@H](NC(=O)[C@@H](NC(=O)[C@H](N)C(C)C)[C@@H](C)O)C(C)C)C(C)C)[C@H](C)CC)[C@H](C)OC(=O)[C@H](C(C)C)NC1=O	5.49	5.39	3.06	1.5	1.74	4.61	–	–	5.47	1.98	1.26	5.68	9.46	9.36	5.45	–	–	1.84	4.14	1.99	TGI [7]: 3.1 µM; GI50 ([7]; read-out: GI50): 4.01 µM
